Most compounds without a hit are left out; they make up all but 3.6% or so of the library.
SKKanGAS inh – inhibitors of SKKanGAS S. pyogenes growth in kanamycin (SK-promoter or general growth effect) | BacTiter-Glo, 6 h | inhibition, % at 7.5 µM | actives 1.3% (n = 300,000) | AID 1662;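 active means mean replicate score, as percent of positive control median, at least 50; inconclusive means mean below 50 but one replicate at or above 50; inactive means mean and every replicate below 50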;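 further: strain carries kanamycin resistance gene driven by streptokinase promoter and grows in 40 µg/ml kanamycin; loss of luminescence reflects streptokinase promoter inhibition or plain growth inhibition; 0% = median of DMSO wells and 100% = positive control at its reference dose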
CSC inhib – blocks cancer stem cells; inhibition, % at 7.5 µM; cancer stem cell-like cells viability, luminescence; actives 1.1% (n = 300,000); in the data active means inhibition above about 75%; inconclusive means no clear call, values can overlap the other calls; tested in HMLE shEcad cells
Beta cell apopt – beta cell apoptosis inhibition. INS-1E cytokine-induced death, ATP luminescence, 48 h; percent of positive-control rescue, neutral wells zero. protection from apoptosis, % (test concentration not listed). actives 0.8% (n = 300,000);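 active means Every replicate reaches about 75%, or at least half do and their mean reaches it too, limit read from the data; inconclusive means At least half of replicates reach the limit but their mean does not; inactive means Under half of replicates reach the limit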;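 further: 0% = cytokine-treated negative control wells and 100% = positive control rescue; higher means more ATP so stronger rescue from cytokine killing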
T cruzi inh – T. cruzi replication inhibition | T. cruzi beta-gal in NIH3T3, luminescence, 90 h | inhibition, % (concentration not given with the values) | actives 1.4% (n = 300,000);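 active means mean inhibition across valid replicates above about 55%, limit read from the data; inconclusive means mean below that limit but half or more replicates reach it; inactive means mean below it, under half of replicates reach it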;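 further: signal also drops with host cell toxicity which is not excluded here; 0% = plate median of DMSO wells and 100% = zero luminescence signal; higher percent means less beta-gal luminescence so fewer parasites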
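Incubation – ≥90 h infection period, 3 h prior cell attachment · System – NIH/3T3 fibroblasts plus reporter T. cruzi · Doses – compound pinned at 50 nL/well, DMSO · Read-out basis – percent inhibition of parasite-derived β-gal signal · Signal – luminescent β-galactosidase signal after 60 min lysis · Also added – 5000 T. cruzi trypomastigotes/well · Medium – Low-serum DMEM with 2% FBS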
HIF activator – HIF pathway transcriptional activation; U2OS HRE-luciferase reporter, luminescence; normalized: DMSO 0%, desferrioxamine 100%; activation, % at 7.5 µM (by protocol); actives 0.32% (n = 300,000); AID 1910;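 active means mean activation of at least 10% of the iron chelator positive control signal, with at least half of replicates also reaching 10%; inconclusive means mean and replicate majority disagree about reaching 10%; inactive means mean and most replicates under 10%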
PfHsp90 yeast 2 – growth inhibition of yeast expressing Plasmodium Hsp90; S. cerevisiae expressing PfHsp90, BacTiter-Glo ATP, 48 h; yeast lacking PDR1 and PDR3 efflux regulators; inhibition, % at 9.4 µM; actives 0.32% (n = 310,000); AID 504621;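 active means every replicate shows inhibition above about 80%, whatever the replicate mean, limit read from the data; inconclusive means mean inhibition reaches the set limit but some replicate falls short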;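 further: 0% = DMSO neutral controls and 100% = 20 µM radicicol positive controls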
* = called active by the depositor; ? = inconclusive; / = no result shown.

SMILES	SKKanGAS inh	CSC inhib	Beta cell apopt	T cruzi inh	HIF activator	PfHsp90 yeast 2
O=C(Nc1ccc(Cl)c(S(=O)(=O)N2CCOCC2)c1)[C@@H]1CCCN1C(=O)c1cccs1	/	/	-2.1	/	/	10.6
Cc1ccn2c(=O)c(C(=O)NC3CCCCC3C)c(O)nc2c1 (stereo not drawn)	6.4	20.5	/	14.8	-0.1	14.9
O=C(O)CSc1cccc[n+]1[O-]	4.5	-13.8	-11.1	-1.5	0.2	2.3
Cc1ccc(O)c(NC(=S)NC(=O)c2ccc(-c3ccc(Cl)cc3)o2)c1	96.4*	-2.0	?	-12.9	-0.1	121.8*
CC(=O)c1sc2nc(-c3ccccc3)cc(C)c2c1N	0.6	-6.1	8.0	56.5*	-0.5	3.4
C/C(=N\NC(=O)c1cc(-c2cccnc2)nc2ccccc12)c1ccc(O)cc1O	26.0	100.0*	90.5*	47.3	35.5*	-21.3
O=C(NCC(=O)N1CCN(c2ccccc2O)CC1)c1cccs1	-7.4	-6.3	-4.2	-7.4	1.1	13.5
COc1ccc(Oc2nc(C(F)(F)F)nc3ccccc23)cc1	51.8*	3.5	3.9	6.7	1.2	-3.4
O=C(NCCN1CCOCC1)c1cc(-c2ccccc2)on1	-8.9	/	/	-4.5	5.9	0.4
O=C(CCCOc1ccc(Cl)cc1Cl)N/N=C/c1ccccc1O	32.9	168.1*	-4.5	-0.4	11.3*	16.4
COc1ccc(-c2cc(-c3ccc(Cl)cc3)n[nH]2)c(O)c1	?	27.6	5.4	24.3	5.9	0.7
N#CC(c1ccccn1)c1ncc(C(F)(F)F)cc1Cl (stereo not drawn)	-5.5	-3.5	-3.0	-2.8	0.3	-0.4
C=CCn1c(=NC(=O)c2cc(-c3cccs3)nc3ccccc23)sc2cc(S(N)(=O)=O)ccc21	15.0	62.1	92.4*	46.5	0.0	-31.7
COCCN(C(=O)COC(=O)c1ccc(-c2ccccc2)cc1)c1c(N)n(Cc2ccccc2)c(=O)[nH]c1=O	/	/	/	/	/	-14.6
O=C(C[C@@H]1C/C=C\C[C@@H](NC(=O)OCC2c3ccccc3-c3ccccc32)C(=O)OCCNC1=O)N[C@@H](CO)Cc1ccccc1	/	2.2	25.4	/	/	3.7
CC(C)CN(C(=O)c1ccc([N+](=O)[O-])s1)c1c(N)n(Cc2ccccc2)c(=O)[nH]c1=O	6.8	-1.4	1.3	63.5*	-0.5	/
CC(C)(C)OC(=O)N/N=C\c1ccc([N+](=O)[O-])s1	11.9	-15.3	1.5	57.3*	0.2	17.2
Fc1cccc(CO/N=C/c2c(-c3ccccc3)nc3ccc(Cl)cn23)c1	6.4	/	7.8	50.9	-0.7	/
CC1(C(=O)N2CCC(CC3CC(c4cccc(Br)c4)=NO3)(C(=O)NCC3CCCCC3)CC2)CC1 (stereo not drawn)	9.8	20.9	-1.8	33.1	-7.2	-4.2
COc1ccc(NS(=O)(=O)c2ccc3nc(COc4cccc5ccccc45)[nH]c3c2)cc1	70.8*	80.1*	32.0	32.4	-10.5	17.1
Cc1ccc(N=Nc2c(O)ccc3n[nH]nc23)cc1	6.0	7.6	98.5*	1.6	-28.1	5.9
CCOC(=O)C1=C(O)/C(=C/c2cn(CC(=O)NCC3CCCO3)c3ccccc23)SC1=Nc1ccc(C)cc1 (stereo not drawn)	/	76.0*	56.6	/	/	-13.0
O=C1C[C@@H]2c3c(cccc3CN1Cc1ccccc1F)C[C@@H](O)[C@H]2O	/	/	/	/	/	-1.1
NC(=O)C1Cc2ccccc2CN1C(=O)c1cc(C2CC2)nn1-c1ccccc1 (stereo not drawn)	/	-1.0	-2.4	/	/	7.1
C#CCOCCOCCOCCNc1nc(N2CCN(C(=O)Cn3cc(CC(C)O)nn3)CC2)nc(N2CCN(C(=O)[C@H](C)n3cc(CCC(=O)O)nn3)CC2)n1 (stereo partly drawn)	/	/	/	/	/	-6.6
SMILES	SKKanGAS inh	CSC inhib	Beta cell apopt	T cruzi inh	HIF activator	PfHsp90 yeast 2
Cc1onc(-c2ccccc2)c1C(=O)NC(=S)NNC(=O)c1cc(-c2ccc(F)cc2)n[nH]1	119.2*	30.9	27.4	4.2	0.0	-6.1
CC(C)c1ccc(/C=C2\SC(=S)N(CCC(=O)N3CCCCC3CCO)C2=O)cc1 (stereo not drawn)	-3.2	28.5	-28.8	-9.9	0.0	-16.7
C#CCOCCOCCOCCNc1nc(N2CCN(C(=O)CCCCCCCCCCNC(=O)Cn3cc(CCCCCN)nn3)CC2)nc(N2CCN(C(=O)CCCCCCCCCCNC(=O)[C@@H]([C@H](C)O)n3cc(C)nn3)CC2)n1	/	10.1	-1.7	/	/	7.2
O=C(O)Cc1ccc(S(=O)(=O)N2CCCC2)s1	/	-16.7	4.0	/	/	-8.9
COc1ccc(C2=NS(=O)(=O)N(C)C(C(=O)N3CCOCC3)=C2)cc1OC	0.1	-9.5	-9.0	-2.9	-0.6	27.7
CC(=NNC(=S)SCc1ccccc1)c1ccccn1	/	/	/	/	/	21.8
Oc1[nH]c2ccc(Br)cc2c1N=NC(=S)Nc1ccc(F)cc1	109.3*	82.5*	29.0	59.3*	-0.3	-50.2
COc1ccc(C(=O)N/N=C/c2ccccc2OC(=O)c2ccccc2)cc1	22.3	/	102.5*	35.7	5.5	-31.9
CN1CCc2c(sc(NC(=O)c3ccc4ccccc4c3)c2C(N)=O)C1	17.3	47.7	6.7	54.9*	0.7	/
O=C(OCCN1C(=O)c2cccc3c(N4CCOCC4)ccc(c23)C1=O)c1ccc(Cl)cc1	5.8	6.5	4.2	-22.3	12.0*	-5.9
COc1ccc(/C=C2\SC(=S)N(CCC(=O)N(CCO)Cc3ccccc3)C2=O)cc1OC	6.8	6.3	-15.1	64.5*	-0.5	3.7
c1ccc(Cc2ccc(OCCCNC3CCCC3)cc2)cc1	2.2	45.8	1.2	67.2*	-0.6	/
Cn1c(=O)c2c(ncn2CC(=O)NC[C@H]2O[C@@H](n3cnc4c(N)ncnc43)[C@H](O)[C@@H]2O)n(C)c1=O	/	/	/	/	/	32.1
CC(C)(C)OC(=O)N1CCC(C(=O)Nc2ccc(C(=O)NC3CC3)cc2)CC1	/	/	/	/	/	17.9
O=[N+]([O-])c1ccc(O)c(Nc2ncnc3ccccc23)c1	-0.8	13.0	-2.9	4.2	0.0	0.2
O=C(Nc1ccc(S(=O)(=O)N2CCOCC2)cc1)c1cc(-c2cc(Cl)ccc2O)n[nH]1	33.2	94.0*	46.1	-1.3	0.4	-24.8
COc1cccc2sc(N(CCCN(C)C)C(=O)c3ccc(S(=O)(=O)N4CCc5ccccc5C4)cc3)nc12	15.2	-1.0	0.6	46.7	-2.8	12.3
CCCc1nc(C)cc(N2CCN(c3ccccc3)CC2)n1	-3.6	24.0	-4.4	9.9	0.2	-3.9
COc1ccc(C2NC(=S)N(c3ccccc3)C(C)=C2C(=O)Nc2ccccc2)cc1 (stereo not drawn)	3.6	0.7	-8.6	2.5	1.9	-4.3
COc1ccc2nc(N3CCCCC3)c(/C=C3\SC(=S)NC3=O)cc2c1	86.0*	121.0*	18.2	-5.3	0.2	13.0
O=C(NC1CCCCC1)C(c1ccc(F)cc1)N(C(=O)Cc1ccsc1)c1ccc(F)cc1 (stereo not drawn)	-3.1	-13.8	-5.0	73.8*	/	-1.0
Cc1ccccc1-c1nnc(SCC(=O)N(C)C2CCS(=O)(=O)C2)n1C (stereo not drawn)	/	-18.2	0.4	/	/	6.5
O=C(c1cnc(-c2ccccc2)s1)c1ccc(Cl)cc1Cl	57.2*	3.0	-20.0	5.3	-0.3	-6.8
Cc1ccc(NC(=O)/C(C#N)=N/Nc2ccc(C(=O)O)cc2)c(C)c1	-2.2	-4.0	-7.2	-8.5	0.4	-8.6
Cc1ccc(N/N=C/C=C/c2ccco2)cc1	-11.8	44.5	/	73.4*	4.0	-9.4
CS(=O)(=O)c1nc(-c2ccc(Br)cc2)cc(-c2ccccc2)c1C#N	4.7	86.0*	18.9	35.7	-6.0	-12.1
